First the molecules themselves.
B1: tRNA (parent)
chain: GUUCCGUUGGCGUAAUGGUAACGCGUCUCCCUCCUAAGGAGAAGACUGCGGGUUCGAGUCCCGUACGGAACG

Variants at the floor of the assay were thinned out.

Variants of B1 are the subject of the data set. Description: yeast fitness relative to wild type (ratio to wild type); higher = fitter; tRNA-Arg(CCU), competitive growth, 37 C, YPD. A digest of the protocol:
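Amplicons of the tRNA-Arg(CCU) gene were sequenced, 100-nucleotide paired-end, from the start population and from each end population of a pooled yeast competition. The competition, in six parallel replicates, lasted 24 hours in YPD at 37°C. Fitness relative to wild type was calculated from changes in genotype frequencies. Genotypes had to have ≥ 100 starting reads, and estimates < 0.5 were set to 0.5.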
In the case of GUUCCGUUGGCGUAAUGGUAACGCGUCUCCCGCCUACGGAGAAGACUGCGGGUUCGCGUCCCAUACGGAACG [U32G A37C A57C G63A], the yeast fitness was ≤ 0.5. For GUUCCGUUGGCGUAAUGGUAACGCGUCUCCCCCCUAAGGAGAAGACUGCGGGUUCGAGUCCCGUACUGAACG [U32C G67U] the value was 0.861; for GUUCCGUUGGCGUAAUGGUAACGCGUCUCCCCCCUAAGGAGAAGACUGCGGGUUCGAGUCCCGUACAGAACG [U32C G67A], 0.855. For GUUCCGUUGGCGUAAUGGUAACGCGUCUCCCCCCUAAGGAGAAGACUGUGGGUUCGCGUCCCGUACGGAACG [U32C C49U A57C] the value was 0.654; for GUUCCGUUGGCGUAAUGGUAACGCGUCUCCCGCCUAAGGAGAAGACUGCGGGUUCGAGUCCCGUACGGUACG [U32G A69U], 0.711. Take GUUCCGUUGGCGUAAUGGUAACGCGUCUCCCGCCUAAGGAGAAGACUGCGGGUUCGAGUCCCGUACGGACCG [U32G A70C]: the yeast fitness is 0.787. The same measure for GUUCCGUUGGCGUAAUGGUAACGCGUCUCCCCCCUAAGGAGAAGACUGCGGGUUCGAGUCGCGUACGGAACG [U32C C61G]: 0.702; for GUUCCGUUGGCGUAAUGGUAACGCGUCUCCCCCCUAAGGAGAAGACUGCGGGUUCGAGUCUCGUACGGAACG [U32C C61U]: 0.987; for GUUCCGUUGGCGUAAUGGUAACGCGUCUCCCCCCUAAGGAGAAGACUGCGGGUUUGCGUCCCGUACAGAACG [U32C C55U A57C G67A]: 0.638.

On to GUUCCGUUGGCGUAAUGGUAACGCGUCUCCCCCCUAAGGAGAAGAUUGCGCGUUCGAGUCCUGUACGGAACG [U32C C46U G51C C62U], for which the yeast fitness is ≤ 0.5. The same measure for GUUCCGUUGGCGUAAUGGUAACGCGUCUCCCGCCUAAGGUGAAGACUGCGGAUUCGUGUCCCGUCCGGAACG [U32G A40U G52A A57U A65C]: ≤ 0.5; for GUUCCGUUGGCGUAAUGGUAACGCGUCUCCCGCCUAAGGUGAAGACUGCGGGUUCGAGUCCCGGACGGAACG [U32G A40U U64G]: 0.543; for GUUCCGUUGGCGUAAUGGUAACGCGUCUCCCCCCUAAGGAGAAGACUGCGGGUUUGGGUCCCGUACGGAACG [U32C C55U A57G]: 0.555.

Regarding GUUCCGUUGGCGUAAUGGUAACGCGUCUCCCCCCUAAGGACAAGACUGCGGGUUCGAUUCCCGUACGGAACG [U32C G41C G58U], the yeast fitness worked out at 0.533.

Take GUUCCGUUGGCGUAAUGGUAACGCGUCUCCCCCCUAAGGAGAAGACUGCAGGUUCGAGUCCCGUACGGAACG [U32C G50A]: the yeast fitness was 1.02. The same measure for GUUCCGUUGGCGUAAUGGUAACGCGUCUCCCCCCUAAGGAGAAGACUGCGGGUACGAGUCCCGUGCGGAACG [U32C U54A A65G]: ≤ 0.5; for GUUCCGUUGGCGUAAUGGUAACGCGUCUCCCGCCUAAGGAGGAGACUGCGGGUUCGAGUCCCGUACGGAACG [U32G A42G]: 0.56. The same measure for GUUCCGUUGGCGUAAUGGUAACGCGUCUCCCCCCUAAGGAGAAGAGUGCGGGUUCGAGUCCCGUGCGGAACG [U32C C46G A65G]: 0.917; for GUUCCGUUGGCGUAAUGGUAACGCGUCUCCCGCCUAAGGAGAAGCCUGCGGGUUCGAGUCCCGUACGGAACG [U32G A45C]: 0.692. For the variant GUUCCGUUGGCGUAAUGGUAACGCGUCUCCCGCCUAAGGAGAAGGCUGCGGGUUCGAGUCCCGUACGGAACG [U32G A45G], the yeast fitness was 0.673. The same measure for GUUCCGUUGGCGUAAUGGUAACGCGUCUCCCCCCUAAGGAGAAGAGUGCGGGUUCGUGUCCCGUACGGAACG [U32C C46G A57U]: 0.673; for GUUCCGUUGGCGUAAUGGUAACGCGUCUCCCCCCUAAGGAGAAGAGUGCGGGUUCGAGUCGCGUACGGAACG [U32C C46G C61G]: 0.587. For GUUCCGUUGGCGUAAUGGUAACGCGUCUCCCCCCUAAGGAGAAGACUGCGGCUUCGAGUCCCGUACAGCACG [U32C G52C G67A A69C] the value was ≤ 0.5. The same measure for GUUCCGUUGGCGUAAUGGUAACGCGUCUCCCCCCUAAGGAGAAGACUGCGGGAUCGAGUCCCGUACGGAACG [U32C U53A]: 0.691; for GUUCCGUUGGCGUAAUGGUAACGCGUCUCCCCCCUAAGGAGAAGACUGCGGGCUCGAGUCCCGUACGGAACG [U32C U53C]: 0.766; for GUUCCGUUGGCGUAAUGGUAACGCGUCUCCCGCCUAUGGAGAAGACUGCGGGUUCGAGUCCCGUACGGAACG [U32G A37U]: 0.55. In the case of GUUCCGUUGGCGUAAUGGUAACGCGUCUCCCCCCUAAGGAGAAGACUGCGGGUUCGAGUCCUGUAGGGAACG [U32C C62U C66G], the yeast fitness is ≤ 0.5.

Regarding GUUCCGUUGGCGUAAUGGUAACGCGUCUCCCCCCUAAGGAGAAGACUGCGGGUUCGAGUGCGGUACGGAACG [U32C C60G C62G], the yeast fitness is ≤ 0.5.

Consider GUUCCGUUGGCGUAAUGGUAACGCGUCUCCCCCCUAAGGAGAAGACUGCGGGUUCGAGUCCUGUACGGAACG [U32C C62U], for which the yeast fitness came out at 1.02. For GUUCCGUUGGCGUAAUGGUAACGCGUCUCCCCCCUAAGGAGAAGACUGCGGGUUCGAGUCCGGUACGGAACG [U32C C62G] the value was 0.796.

Take GUUCCGUUGGCGUAAUGGUAACGCGUCUCCCCCCUAAGGAGAAGACUGCGGGUUCGAGUCCAGUACGGAACG [U32C C62A]: the yeast fitness came to 0.727.

On to GUUCCGUUGGCGUAAUGGUAACGCGUCUCCCGCCUAAGGAGAAGCCUGCGGGUUCGAGUCCCGUACGAAACG [U32G A45C G68A], for which the yeast fitness is ≤ 0.5.

As for GUUCCGUUGGCGUAAUGGUAACGCGUCUCCCCCCUAAGGAGAAGAGUGCGGGUUCCAGUCCCGUACGGAACG [U32C C46G G56C], the yeast fitness was ≤ 0.5.

Take GUUCCGUUGGCGUAAUGGUAACGCGUCUCCCCCCUAACGAGAAGACUGCGGGUUCGAGUCCCGUACGGAACG [U32C G38C]: the yeast fitness amounted to 0.742. For the variant GUUCCGUUGGCGUAAUGGUAACGCGUCUCCCCCCUAAGGAGAAGACUGCGGGUUCGAGUCCCAUACGGAACG [U32C G63A], the yeast fitness was determined as 0.832. For GUUCCGUUGGCGUAAUGGUAACGCGUCUCCCGCCUUAGGAGAAGGCUGCGGGUUCGAGUCCCGUACGGAACG [U32G A36U A45G] the value was ≤ 0.5; for GUUCCGUUGGCGUAAUGGUAACGCGUCUCCCGCCUAAGGAGAAGGCUGUGGGUUCGAGUCCCGUACGGAACG [U32G A45G C49U], ≤ 0.5.
